The values below come from ChEMBL document CHEMBL3352094, “Trehalose- and glucose-derived glycoamphiphiles: small-molecule and nanoparticle Toll-like receptor 4 (TLR4) modulators” (J Med Chem, 2014).

The source made the active and inactive calls. The rule behind the calls is not given here.

Series [1] concerns the target T1, Toll-like receptor 4 (Homo sapiens, UniProt O00206). The series can be described thus: Agonist activity at TLR4 (unknown origin) expressed in HEK293 Blue cells measured after 2 to 4 hrs by spectrophotometry.
Series [2] concerns the target T2, Toll-like receptor 4 (Mus musculus) (UniProt Q9QUK6).
T2 sequence (whole entry): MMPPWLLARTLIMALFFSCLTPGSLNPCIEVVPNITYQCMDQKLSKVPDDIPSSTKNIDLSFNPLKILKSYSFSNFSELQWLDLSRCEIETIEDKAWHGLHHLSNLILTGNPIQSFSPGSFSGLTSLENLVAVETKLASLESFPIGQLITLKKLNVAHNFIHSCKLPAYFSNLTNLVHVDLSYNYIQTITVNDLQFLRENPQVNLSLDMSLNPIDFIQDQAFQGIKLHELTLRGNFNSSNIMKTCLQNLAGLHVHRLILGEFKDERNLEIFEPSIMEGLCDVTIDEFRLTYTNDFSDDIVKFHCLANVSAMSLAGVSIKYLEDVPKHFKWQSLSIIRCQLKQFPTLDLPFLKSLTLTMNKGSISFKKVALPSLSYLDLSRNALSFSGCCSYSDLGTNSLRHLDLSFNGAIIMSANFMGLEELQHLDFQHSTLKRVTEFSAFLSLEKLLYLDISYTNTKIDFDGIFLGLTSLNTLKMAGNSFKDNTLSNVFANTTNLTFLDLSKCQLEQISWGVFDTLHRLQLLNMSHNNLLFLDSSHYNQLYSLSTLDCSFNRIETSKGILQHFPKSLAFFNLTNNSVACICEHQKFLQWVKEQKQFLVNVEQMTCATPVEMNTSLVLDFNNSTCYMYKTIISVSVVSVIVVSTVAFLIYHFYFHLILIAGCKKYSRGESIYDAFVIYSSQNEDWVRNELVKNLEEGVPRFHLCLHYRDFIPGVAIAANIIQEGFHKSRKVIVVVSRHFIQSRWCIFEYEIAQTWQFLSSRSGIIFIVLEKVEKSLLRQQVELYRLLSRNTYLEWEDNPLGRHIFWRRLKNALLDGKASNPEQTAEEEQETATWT
The series can be described thus: Activation of mouse TLR4 in mouse BMDM cells by ELISA. It counts as cell-based.

Series [3] concerns the target T2, Toll-like receptor 4 (Mus musculus). The series can be described thus: Antagonist activity at mouse TLR4 in mouse BMDM cells assessed as inhibition of LPS-stimulated TNFalpha production compound treated for 1 hr before LPS challenge by ELISA. It counts as cell-based. In a few lines:
(§1)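 Bone marrow-derived murine macrophages in RPMI with 10% FBS were pretreated with compound (0–2 µM), and LPS was added 1 hour later. After overnight incubation, IL-6 and TNF-α in the medium were measured by ELISA. Cells not given LPS served as negative controls.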
In general terms: In an ELISA, binding on a coated surface is turned into a signal by an enzyme label.

Series [4] in a line: Amphiphilicity of the compound assessed as critical micelle concentration by spectrofluorophotometry. It counts as physicochemical. In a few lines:
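The CMC in aqueous solution was determined from the polarity-dependent change in the fluorescence spectrum of pyrene as it partitions into micelles formed by the compound.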

Series [5] concerns the target T1, Toll-like receptor 4. The series can be described thus: Agonist activity at TLR4 (unknown origin) expressed in HEK293 Blue cells measured after 2 to 4 hrs by spectrophotometry. It counts as cell-based. The method in brief: (§2)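 HEK-Blue cells stably transfected with TLR4, MD-2 and CD14 carry a secreted alkaline phosphatase reporter under an NF-κB/AP-1-inducible promoter. TLR4 activation by endotoxin was monitored through secreted alkaline phosphatase.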

Series [6] concerns the target T1, Toll-like receptor 4. The series can be described thus: Inhibition of LPS-induced TLR4 activation (unknown origin) expressed in HEK293 Blue cells compound treated for 30 mins prior LPS treatment measured after 2 to 4 hrs by spectrophotometry. The series is classed as cell-based. The method in brief: as §2
The target in series [7] is T2, Toll-like receptor 4 (Mus musculus). The series is described as follows: Antagonist activity at mouse TLR4 in mouse BMDM cells assessed as inhibition of LPS-stimulated IL-6 production compound treated for 1 hr before LPS challenge by ELISA. It counts as cell-based. In a few lines:
as §1

Series [8] concerns the target T1, Toll-like receptor 4. The series can be described thus: Antagonist activity at human TLR4 expressed in HEK293 cells co-transfected with human MD-2/CD14 assessed as inhibition of LPS-stimulated receptor signal after 2 to 4 hrs by dual luciferase reporter gene assay. The series is classed as cell-based. In a few lines: (§3)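 Cells were treated with increasing compound concentrations, with or without LPS stimulation (5 nM). Signal is dual-luciferase, normalized, and representative of three independent experiments.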
For orientation: A reporter such as luciferase makes a cellular process visible.

A further series concerns HEK293. The series can be described thus: Cytotoxicity against HEK-Blue cells after 3 hrs by MTT assay. The series is classed as cell-based. The conditions noted are these: human, hek293, 3 h. Background: Tetrazolium dyes change colour on reduction, which living cells bring about.
The target in series [9] is T3, Toll-like receptor 4 (Mus musculus, UniProt Q9QUK6).
T3 sequence (Q9QUK6 whole entry): T2 sequence (whole entry)
The series can be described thus: (§4) Antagonist activity at mouse TLR4 expressed in HEK293 cells co-transfected with mouse MD-2/CD14 assessed as inhibition of LPS-stimulated receptor signal after 2 to 4 hrs by dual luciferase reporter gene assay. It counts as cell-based. In a few lines:
as §3

Series [10] deals with T2, Toll-like receptor 4 (Mus musculus). The description is as §4. The series is classed as cell-based. In a few lines: as §3
For series [11] the target is unchanged. The series is described as follows: Agonist activity at mouse TLR4 expressed in HEK293 cells co-transfected with mouse MD-2/CD14 assessed as receptor signal after 2 to 4 hrs by dual luciferase reporter gene assay. It counts as cell-based. In a few lines:
as §3

For series [12], the target named is T1, Toll-like receptor 4. The series is described as follows: Agonist activity at human TLR4 expressed in HEK293 cells co-transfected with human MD-2/CD14 assessed as receptor signal after 2 to 4 hrs by dual luciferase reporter gene assay. It counts as cell-based. The method in brief:
as §3

The next series relates to Mus musculus. The series is described as follows: Immunosuppressive C57/B16 mouse assessed as inhibition of LPS-induced immune activation measured as TNFalpha secretion at 2 x 10^-7 mol, ip 1 hr prior LPS challenge by ELISA. It counts as functional, organism-based. The method in brief:
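C57/Bl6 mice were given compound i.p. at 2·10^-7 mol/mouse, then LPS i.p. (1·10^-9 mol/mouse) 1 hour later. Sera were collected three hours after LPS and serum TNF-α concentration was determined.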

For series [13], the target named is T2, Toll-like receptor 4 (Mus musculus). The series can be described thus: Antagonist activity at mouse TLR4 in mouse BMDM cells assessed as inhibition of LPS-stimulated TNFalpha production at 0.1 to 0.5 uM for 1 hr before LPS treatment by ELISA. The series is classed as cell-based. The method in brief:
as §1

For series [14] the target is unchanged. The series is described as follows: Antagonist activity at mouse TLR4 in mouse BMDM cells assessed as inhibition of LPS-stimulated TNFalpha production at 1 to 2 uM for 1 hr before LPS treatment by ELISA. The series is classed as cell-based. In a few lines:
as §1

Series [15] has the same target. The series is described as follows: Antagonist activity at mouse TLR4 in mouse BMDM cells assessed as inhibition of LPS-stimulated IL-6 production at 0.1 to 0.5 uM for 1 hr before LPS treatment by ELISA. The series is classed as cell-based. The method in brief: as §1
Series [16] shares this target. The series is described as follows: Antagonist activity at mouse TLR4 in mouse BMDM cells assessed as inhibition of LPS-stimulated IL-6 production at 1 to 2 uM for 1 hr before LPS treatment by ELISA. It counts as cell-based. The method in brief:
as §1

T1 sequence (O00206 whole entry): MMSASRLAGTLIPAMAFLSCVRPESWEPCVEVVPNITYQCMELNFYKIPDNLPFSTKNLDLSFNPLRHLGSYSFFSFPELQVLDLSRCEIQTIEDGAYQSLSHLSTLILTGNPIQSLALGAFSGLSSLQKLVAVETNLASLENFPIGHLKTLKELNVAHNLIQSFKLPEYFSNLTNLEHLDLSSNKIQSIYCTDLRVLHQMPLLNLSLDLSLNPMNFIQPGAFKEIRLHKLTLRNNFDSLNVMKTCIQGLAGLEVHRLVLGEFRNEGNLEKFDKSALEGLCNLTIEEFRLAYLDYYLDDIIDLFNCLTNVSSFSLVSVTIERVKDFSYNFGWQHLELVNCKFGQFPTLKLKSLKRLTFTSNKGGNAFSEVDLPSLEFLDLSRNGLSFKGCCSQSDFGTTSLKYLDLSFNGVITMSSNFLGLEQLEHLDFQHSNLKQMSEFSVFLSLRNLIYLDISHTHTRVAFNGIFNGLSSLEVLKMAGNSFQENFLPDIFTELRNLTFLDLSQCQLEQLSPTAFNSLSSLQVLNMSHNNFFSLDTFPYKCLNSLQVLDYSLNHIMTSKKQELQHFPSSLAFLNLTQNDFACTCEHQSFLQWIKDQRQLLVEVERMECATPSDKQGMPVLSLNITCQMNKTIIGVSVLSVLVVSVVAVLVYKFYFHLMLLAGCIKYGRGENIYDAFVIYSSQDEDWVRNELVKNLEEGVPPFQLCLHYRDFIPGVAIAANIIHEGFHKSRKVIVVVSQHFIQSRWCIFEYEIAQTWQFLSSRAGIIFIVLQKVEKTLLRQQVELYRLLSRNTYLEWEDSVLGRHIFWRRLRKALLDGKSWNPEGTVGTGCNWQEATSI

For the compound `CCCCCC(=O)O[C@@H]1[C@@H](OC(=O)CCCCC)[C@@H](OC)O[C@H](CSCCNC(=S)NCCN(CCN)CCN)[C@H]1OC(=O)CCCCC.Cl`, the result (on Toll-like receptor 4 [1]; in series [2]; on Toll-like receptor 4 [5]; in [11]; on Toll-like receptor 4 [12]) was inactive. Besides, the inhibition result in series [3] and in series [7] was “inactive” each time. For the same compound, the CMC in [4] came to 59.7 µM. The 50% inhibitory concentration (IC50) – broadly, the point on the concentration scale where inhibition reaches its midpoint – is 3700 nM on Toll-like receptor 4 [6], 3900 nM on Toll-like receptor 4 [8] and 3300 nM on Toll-like receptor 4 [9]. Also, the inhibition result (on Toll-like receptor 4 [6]; at Toll-like receptor 4 [8]; in [10]) was “Dose-dependent effect” in each case. Besides, in the series with HEK293, the Activity result is “Non-toxic”.
Take `CCCCCC(=O)O[C@@H]1[C@H](OC(=O)CCCCC)[C@@H](O[C@H]2O[C@H](Cn3cc(CN(CCN)CCN)nn3)[C@@H](OC(=O)CCCCC)[C@H](OC(=O)CCCCC)[C@H]2OC(=O)CCCCC)O[C@H](Cn2cc(CN(CCN)CCN)nn2)[C@H]1OC(=O)CCCCC`: the result (at Toll-like receptor 4 [1]; on Toll-like receptor 4 [5]; in series [11]; on Toll-like receptor 4 [12]) was inactive. Further, the CMC in [4] stood at 350 µM. In addition, the inhibition result in the series with Mus musculus was “Active”. For the same compound, the IC50 against Toll-like receptor 4 [6] amounted to 600 nM; at Toll-like receptor 4 [8], 200 nM; on Toll-like receptor 4 [9] it was 200 nM. Moreover, the inhibition entry (at Toll-like receptor 4 [6]; on Toll-like receptor 4 [8]; in series [10]; in [14]; in series [16]) was “Dose-dependent effect” throughout. Moreover, the Activity entry in the series with HEK293 is “Non-toxic”. The inhibition entry in series [13] and in [15] was “inactive” in each case.
For `CCCCCCCCCCCCCCO[C@H]1[C@@H](OC)O[C@H](CSCCN)[C@@H](O)[C@@H]1OCCCCCCCCCCCCCC`, at Toll-like receptor 4 [6], the inhibition entry was “inactive”. Further, the result (on Toll-like receptor 4 [8]; in series [10]; in [11]; on Toll-like receptor 4 [12]) was inactive.
As to `CCCCCCCCCCCCCCO[C@@H]1[C@H](OCCCCCCCCCCCCCC)[C@@H](O[C@H]2O[C@H](CSCCN)[C@@H](OCCCCCCCCCCCCCC)[C@H](OCCCCCCCCCCCCCC)[C@H]2OCCCCCCCCCCCCCC)O[C@H](CSCCN)[C@H]1OCCCCCCCCCCCCCC`, the inhibition result at Toll-like receptor 4 [6] was “inactive”. For the same compound, the result (on Toll-like receptor 4 [8]; in series [10]; in series [11]; on Toll-like receptor 4 [12]) was inactive.
Regarding `CCCCCC(=O)O[C@@H]1[C@H](OC(=O)CCCCC)[C@@H](O[C@H]2O[C@H](Cn3cc(CNC(=S)NCCN)nn3)[C@@H](OC(=O)CCCCC)[C@H](OC(=O)CCCCC)[C@H]2OC(=O)CCCCC)O[C@H](Cn2cc(CNC(=S)NCCN)nn2)[C@H]1OC(=O)CCCCC`, the outcome (on Toll-like receptor 4 [1]; on Toll-like receptor 4 [5]; in series [11]; at Toll-like receptor 4 [12]) was inactive. In addition, the CMC in series [4] stood at 10.9 µM. Moreover, the IC50 against Toll-like receptor 4 [6] was determined as 5000 nM; at Toll-like receptor 4 [8] it was 600 nM; at Toll-like receptor 4 [9], 600 nM. For the same compound, the inhibition entry (on Toll-like receptor 4 [6]; on Toll-like receptor 4 [8]; in [10]) was “Dose-dependent effect” in each case. Moreover, in the series on HEK293, the Activity result was “Non-toxic”.
Turning to `CCCCCCO[C@H]1[C@@H](OC)O[C@H](CSCCN)[C@@H](O)[C@@H]1OCCCCCC`, the inhibition entry on Toll-like receptor 4 [6] is “inactive”. Besides, the outcome (on Toll-like receptor 4 [8]; in series [10]; in series [11]; on Toll-like receptor 4 [12]) was inactive.
Turning to `CCCCCC(=O)O[C@@H]1[C@H](OC(=O)CCCCC)[C@@H](O[C@H]2O[C@H](CSCCN)[C@@H](OC(=O)CCCCC)[C@H](OC(=O)CCCCC)[C@H]2OC(=O)CCCCC)O[C@H](CSCCN)[C@H]1OC(=O)CCCCC`, the outcome (at Toll-like receptor 4 [1]; in series [2]; at Toll-like receptor 4 [5]; in series [11]; on Toll-like receptor 4 [12]) was inactive. Besides, the inhibition result in series [3] and in series [7] was “inactive” in each case. Moreover, the CMC in series [4] came out at 97.7 µM. Also, the figures for the IC50 against Toll-like receptor 4 [6], on Toll-like receptor 4 [8] and at Toll-like receptor 4 [9] were 1300 nM, 1400 nM and 800 nM, respectively. Moreover, the inhibition result (at Toll-like receptor 4 [6]; at Toll-like receptor 4 [8]; in series [10]) was “Dose-dependent effect” throughout. For the same compound, in the series with HEK293, the Activity result is reported as “Non-toxic”.
On to `CCCCCCO[C@@H]1[C@@H](OCCCCCC)[C@@H](OC)O[C@H](CN)[C@H]1OCCCCCC`, for which the inhibition result on Toll-like receptor 4 [6] is “inactive”. Besides, the outcome (at Toll-like receptor 4 [8]; in series [10]; in series [11]; on Toll-like receptor 4 [12]) was inactive.
Take `CCCCCCO[C@@H]1[C@H](OCCCCCC)[C@@H](O[C@H]2O[C@H](CSCCN)[C@@H](OCCCCCC)[C@H](OCCCCCC)[C@H]2OCCCCCC)O[C@H](CSCCN)[C@H]1OCCCCCC`: the inhibition entry at Toll-like receptor 4 [6] is “inactive”. The result (at Toll-like receptor 4 [8]; in series [10]; in series [11]; at Toll-like receptor 4 [12]) was inactive.
For `CCCCCC(=O)O[C@@H]1[C@@H](OC(=O)CCCCC)[C@@H](OC)O[C@H](Cn2cc(CN(CCNC(=S)NCCN)CCNC(=S)NCCN)nn2)[C@H]1OC(=O)CCCCC`, the inhibition result on Toll-like receptor 4 [6] was “inactive”. The result (at Toll-like receptor 4 [8]; in [10]; in series [11]; at Toll-like receptor 4 [12]) was inactive.
